From ChEMBL document CHEMBL1142491, “Linking bisphosphonates to the free amino groups in fluoroquinolones: preparation of osteotropic prodrugs for the prevention of osteomyelitis” (J Med Chem, 2008)
Converted amounts (≈) assume the structure as drawn. The source made the active and inactive calls. The rule behind the calls is not given here.

Tests used:
Staphylococcus aureus [1] = assay: Antibacterial activity against Staphylococcus aureus ATCC 13709 after 24 hrs by microdilution method; format: functional; conditions: ATCC 13709, 24 h
Procedure, shortened: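 MIC by broth microdilution per CLSI guidelines (M7 A7) against S. aureus ATCC 13709.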

Serum [2] = assay: Stability in 50% human serum assessed as amount of parent drug released from cattle bone meal powder over 24 hrs; format: ADME, cell-free
Procedure, shortened: (§1)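 Washed bone powder carrying bound prodrug resuspended in PBS or 50% (v/v in PBS) human or rat serum, 24 h at 37 °C, then centrifuged. Supernatant extracted with 5 volumes methanol (15 min vortex), spun, dried, redissolved in PBS. Released fluoroquinolone quantified by fluorescence. Limit of detection 0.01%.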

[3] = Stability in phosphate buffer saline assessed as amount of parent drug released from cattle bone meal powder over 24 hrs; format: ADME; procedure, shortened: as §1
Bone = assay: Binding affinity to bone assessed as drug level bound to cattle bone meal powder by fluorescence assay; format: tissue-based; parameters: concentration or dose not given beside the values; conditions: Bos taurus; Bone element
Procedure, shortened: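 Compound dissolved in PBS, added at 1 mg/mL final to bone meal powder slurry (10 mg/mL in PBS), 37 °C for 1 h. Spun 13 000 rpm 2 min. Bound amount taken as input minus amount in supernatant, measured by fluorescence. Limit of detection 0.01%.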

Staphylococcus aureus [4] = assay: Protective effect against Staphylococcus aureus ATCC 13709-induced bone infection in CD rat at 20.8 mg/kg, iv administered as single dose 1 day before bacterial challenge; format: functional, organism-based; parameters: dose 20.8 mg/kg
Procedure, shortened: (§2)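 S. aureus ATCC 13709 inoculum from frozen stock. Rats given intratibial 5% sodium morrhuate then about 5 × 10^5 CFU. Single IV bolus in saline, at the stated time relative to infection. Sacrificed 24 h post-infection. Tibiae milled and plated; mean log CFU/g bone ± SD. Detection limit 2 log CFU/g. Dunnett's test vs untreated, P<0.05.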

Serum [5] = assay: Stability in 50% rat serum assessed as amount of parent drug released from cattle bone meal powder over 24 hrs; format: ADME, cell-free; procedure, shortened: as §1
Staphylococcus aureus [6] = assay: Protective effect against Staphylococcus aureus ATCC 13709-induced bone infection in CD rat at 24 mg/kg, iv administered as single dose 1 day before bacterial challenge; format: functional, organism-based; parameters: dose 24 mg/kg; procedure, shortened: as §2
Staphylococcus aureus [7] = assay: Protective effect against Staphylococcus aureus ATCC 13709-induced bone infection in CD rat at 10 mg/kg, iv administered as single dose 1 hr after bacterial challenge; format: functional, organism-based; parameters: dose 10 mg/kg; procedure, shortened: as §2
Staphylococcus aureus [8] = assay: Protective effect against Staphylococcus aureus ATCC 13709-induced bone infection in CD rat at 42 mg/kg, iv administered as single dose 2 days before bacterial challenge; format: functional, organism-based; parameters: dose 42 mg/kg; procedure, shortened: as §2
Staphylococcus aureus [9] = assay: Protective effect against Staphylococcus aureus ATCC 13709-induced bone infection in CD rat at 20 mg/kg, iv administered as single dose 2 days before bacterial challenge; format: functional, organism-based; parameters: dose 20 mg/kg; procedure, shortened: as §2

| MIC (Staphylococcus aureus [1]) [µg/mL] | Activity (Serum [2]) [%] | Activity [3] [%] | Activity (Bone) [%] | Activity (Serum [5]) [%] | SMILES | Activity (Staphylococcus aureus [4]) | Activity (Staphylococcus aureus [6]) | Activity (Staphylococcus aureus [7]) | Activity (Staphylococcus aureus [8]) | Activity (Staphylococcus aureus [9]) |
| --- | --- | --- | --- | --- | --- | --- | --- | --- | --- | --- |
| 0.12 (≈ 0.162 µM) | 4.3 | 2.3 | 94.7 | 4.2 | COc1c(N2CCN(CCC(=O)c3ccc(OCCCC(P(=O)(O)O)P(=O)(O)O)cc3)C(C)C2)c(F)cc2c(=O)c(C(=O)O)cn(C3CC3)c12 (configuration not stated) | Active |  |  |  |  |
| > 4 | 0.01 | 0.01 | 99.6 | 0.01 | O=C(O)c1cn(C2CC2)c2cc(N3CCN(CC(P(=O)(O)O)P(=O)(O)O)CC3)c(F)cc2c1=O |  |  |  |  |  |
| > 4 | 2.4 | 1.5 | 94.3 | 1.8 | COc1c(N2CCN(C(=O)OC(C)OC(=O)CCCC(=O)NC(P(=O)(O)O)P(=O)(O)O)C(C)C2)c(F)cc2c(=O)c(C(=O)O)cn(C3CC3)c12 (configuration not stated) |  |  |  |  |  |
| > 4 | 3.7 | 5.4 | 36.6 | 6.2 | COc1c(N2CCN(C(=O)CC(C)(C)c3cc(P(=O)(O)CP(=O)(O)O)ccc3OC(C)=O)C(C)C2)c(F)cc2c(=O)c(C(=O)O)cn(C3CC3)c12 (configuration not stated) |  |  |  |  |  |
| > 4 | 0.01 | 0.01 | 98.2 | 0.01 | COc1c(N2CCN(C(=O)CC(P(=O)(O)O)P(=O)(O)O)C(C)C2)c(F)cc2c(=O)c(C(=O)O)cn(C3CC3)c12 (configuration not stated) |  |  |  |  |  |
| > 4 | 0.01 | 0.01 | 99.9 | 0.01 | COc1c(N2C[C@@H]3CCCN(C(=O)CC(P(=O)(O)O)P(=O)(O)O)[C@@H]3C2)c(F)cc2c(=O)c(C(=O)O)cn(C3CC3)c12 |  | inactive |  |  |  |
| 0.5 (≈ 0.736 µM) | 21.2 | 13.4 | 86.4 | 25.4 | COc1c(N2CCN(C(=O)OCOC(=O)CCC(P(=O)(O)O)P(=O)(O)O)C(C)C2)c(F)cc2c(=O)c(C(=O)O)cn(C3CC3)c12 (configuration not stated) |  |  |  | Active |  |
| > 4 |  |  | 0.01 |  | COc1c(N2CCN(C(=O)CC(C)(C)c3cc(P(=O)(O)CP(=O)(O)O)ccc3OP(=O)(O)O)C(C)C2)c(F)cc2c(=O)c(C(=O)O)cn(C3CC3)c12 (configuration not stated) |  |  |  |  |  |
| < 0.12 | 22.8 | 7.5 | 63.7 | 30 | COc1c(N2CCN(Cc3oc(=O)oc3-c3ccc(P(=O)(O)CP(=O)(O)O)cc3)C(C)C2)c(F)cc2c(=O)c(C(=O)O)cn(C3CC3)c12 (configuration not stated) |  |  |  |  |  |
| > 4 | 3.6 | 0.8 | 76 | 6.1 | COc1c(N2CCN(C(=O)CC(C)(C)c3cc(P(=O)(O)CP(=O)(O)O)ccc3OC(=O)C(C)C)C(C)C2)c(F)cc2c(=O)c(C(=O)O)cn(C3CC3)c12 (configuration not stated) |  |  |  |  |  |
| > 4 | 1.8 | 1.2 | 93.9 | 1.4 | COc1c(N2C[C@@H]3CCCN(C(=O)OC(C)OC(=O)CCCC(=O)NC(P(=O)(O)O)P(=O)(O)O)[C@@H]3C2)c(F)cc2c(=O)c(C(=O)O)cn(C3CC3)c12 (some centres not stated) |  |  |  |  |  |
| > 4 | 0.9 | 0.7 | 88.4 | 0.7 | COc1c(N2CCN(C(=O)OC(C)OC(=O)CCCC(P(=O)(O)O)P(=O)(O)O)C(C)C2)c(F)cc2c(=O)c(C(=O)O)cn(C3CC3)c12 (configuration not stated) |  |  |  |  |  |
| > 4 | 0.01 | 0.01 | 92.2 | 0.01 | COc1c(N2C[C@@H]3CCCN(CC(P(=O)(O)O)P(=O)(O)O)[C@@H]3C2)c(F)cc2c(=O)c(C(=O)O)cn(C3CC3)c12 |  |  |  |  |  |

| SMILES | MIC (Staphylococcus aureus [1]) [µg/mL] | Activity (Serum [2]) [%] | Activity [3] [%] | Activity (Bone) [%] | Activity (Serum [5]) [%] | Activity (Staphylococcus aureus [4]) | Activity (Staphylococcus aureus [6]) | Activity (Staphylococcus aureus [7]) | Activity (Staphylococcus aureus [8]) | Activity (Staphylococcus aureus [9]) |
| --- | --- | --- | --- | --- | --- | --- | --- | --- | --- | --- |
| COc1c(N2C[C@@H]3CCCN[C@@H]3C2)c(F)cc2c(=O)c(C(=O)O)cn(C3CC3)c12 [MOXIFLOXACIN] | 0.03 (≈ 0.0747 µM) |  |  | 0.01 |  |  |  | Active |  |  |
| COc1c(N2CCNC(C)C2)c(F)cc2c(=O)c(C(=O)O)cn(C3CC3)c12 (configuration not stated) [GATIFLOXACIN] | 0.06 (≈ 0.16 µM) |  |  | 0.01 |  |  |  |  |  | inactive |
| O=C(O)c1cn(C2CC2)c2cc(N3CCNCC3)c(F)cc2c1=O [CIPROFLOXACIN] |  |  |  | 0.01 |  |  |  |  |  |  |
